The species named for experiment [1] is Rattus norvegicus. Briefly: Compound was tested for the Cl- excretion for treated over control animals. It counts as functional. Summed up: (§1)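 Male Sprague-Dawley rats (300-325 g) under halothane/lidocaine had femoral artery, femoral vein and bladder cannulated. After at least 1 h of recovery in restraint, they received Ringer's (1.2 mL/h), with 10-min urine collections over a 30-min control period. Infusion of 0.5 μg/kg per min for 30 min and a 30-min Ringer's recovery followed. Na+, K+ and Cl- were measured with an electrolyte analyzer, reported as treated minus control μmol/sample. Volume ratio is treated/control over three consecutive 10-min samples, six animals.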

The species entered for experiment [2] is Rattus norvegicus. Briefly: Compound was tested for the K+ excretion for treated over control animals. The class given is functional. Summed up: as §1
For experiment [3], the species on record is Rattus norvegicus. As to the kind of experiment: Compound was tested for the Na+ excretion for treated over control animals. The class given is functional. Summed up: as §1
The species entered for experiment [4] is Rattus norvegicus. As to the kind of experiment: Compound was tested for antihypertensive activity in 5/6 nephrectomized rats. The class given is functional. Summed up: (§2)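 Rats were anesthetized with halothane after skin infiltration with 2% lidocaine, and the femoral artery and vein were cannulated. After recovery, arterial pressure was recorded. A saline control period was followed by i.v. infusion in 30-min steps at 0.1, 0.2, 0.5 and 1.0 μg/kg per min (70 μL/kg per min). Hydralazine (100 μg/kg per min) was given for standardization. ED50 is in nmol/kg per min, from six animals.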

For experiment [5], the species on record is Rattus norvegicus. Briefly: Compound was tested for antihypertensive activity in DOCA nephrectomized rats. It counts as functional. Summed up:
as §2

Experiment [6] relates to Rattus norvegicus. Briefly: Compound was tested for diuretic activity and the ratio of urine volume for treated over control animals was reported after infused at a dose of 0.5 ug/kg. It counts as functional. Summed up: as §1
Experiment [7] deals with T1, Atrial natriuretic peptide receptor 2 (Bos taurus, UniProt P46197).
T1 sequence (P46197 whole entry): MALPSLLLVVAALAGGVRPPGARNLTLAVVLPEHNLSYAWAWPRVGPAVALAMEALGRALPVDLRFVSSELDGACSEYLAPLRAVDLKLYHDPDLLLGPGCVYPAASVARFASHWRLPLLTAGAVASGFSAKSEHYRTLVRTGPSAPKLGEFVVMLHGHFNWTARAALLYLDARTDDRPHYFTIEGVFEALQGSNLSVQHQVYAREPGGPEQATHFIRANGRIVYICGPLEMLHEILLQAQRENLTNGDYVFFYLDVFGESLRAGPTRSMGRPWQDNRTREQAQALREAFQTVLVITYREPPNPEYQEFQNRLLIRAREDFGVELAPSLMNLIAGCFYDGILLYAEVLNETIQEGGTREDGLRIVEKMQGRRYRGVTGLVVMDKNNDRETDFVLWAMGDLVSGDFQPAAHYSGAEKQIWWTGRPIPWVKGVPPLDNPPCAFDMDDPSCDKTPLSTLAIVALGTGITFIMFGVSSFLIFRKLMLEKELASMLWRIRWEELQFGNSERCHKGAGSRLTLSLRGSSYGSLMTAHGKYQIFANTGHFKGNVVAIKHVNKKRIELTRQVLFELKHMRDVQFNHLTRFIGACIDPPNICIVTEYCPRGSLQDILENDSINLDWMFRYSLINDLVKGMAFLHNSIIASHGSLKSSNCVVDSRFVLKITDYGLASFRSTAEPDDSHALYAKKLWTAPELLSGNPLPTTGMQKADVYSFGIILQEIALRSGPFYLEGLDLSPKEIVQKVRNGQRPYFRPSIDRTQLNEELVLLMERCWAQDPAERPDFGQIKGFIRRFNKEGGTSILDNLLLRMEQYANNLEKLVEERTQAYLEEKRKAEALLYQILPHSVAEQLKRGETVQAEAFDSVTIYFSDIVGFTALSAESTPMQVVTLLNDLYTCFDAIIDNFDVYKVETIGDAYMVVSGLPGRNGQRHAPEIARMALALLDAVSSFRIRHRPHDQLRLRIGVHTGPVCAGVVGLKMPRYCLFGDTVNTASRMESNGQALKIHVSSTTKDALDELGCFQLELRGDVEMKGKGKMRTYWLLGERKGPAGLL
As to the kind of experiment: Binding affinity was determined based on the displacement of [125]r-ANF (99-126) from binding sites on bovine adrenal zona glomerulosa cell membranes (Atrionatriuretic peptide receptor B).

The target of experiment [8] is T2, Atrial natriuretic peptide receptor 3 (Mus musculus, UniProt P70180).
T2 sequence (P70180 whole entry): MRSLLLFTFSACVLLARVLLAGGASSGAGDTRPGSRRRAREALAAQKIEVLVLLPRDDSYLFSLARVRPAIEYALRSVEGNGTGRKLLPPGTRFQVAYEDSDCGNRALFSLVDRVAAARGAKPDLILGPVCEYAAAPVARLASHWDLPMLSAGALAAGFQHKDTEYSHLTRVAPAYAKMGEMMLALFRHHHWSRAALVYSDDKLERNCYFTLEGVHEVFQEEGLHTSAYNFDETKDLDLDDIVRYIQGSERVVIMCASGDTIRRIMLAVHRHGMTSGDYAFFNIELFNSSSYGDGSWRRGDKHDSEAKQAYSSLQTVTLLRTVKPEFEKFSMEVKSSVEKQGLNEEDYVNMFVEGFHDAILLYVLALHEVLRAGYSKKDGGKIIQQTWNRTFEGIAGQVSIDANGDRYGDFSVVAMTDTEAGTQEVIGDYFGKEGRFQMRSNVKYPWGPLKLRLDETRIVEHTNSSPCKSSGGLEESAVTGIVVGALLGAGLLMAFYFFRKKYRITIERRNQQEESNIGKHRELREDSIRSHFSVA
Briefly: Binding affinity was determined based on the displacement of [125]r-ANF (99-126) from binding sites on mouse fibroblasts (NIH 3T3) cells (Atrionatriuretic peptide receptor C).

For a further experiment, the species on record is Oryctolagus cuniculus. Briefly: Compound was tested for the inhibition of the stimulated contractions of the superfused rabbit thoracic aortic rings. It counts as functional, Aorta. Summed up:
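Rabbit thoracic aorta rings (4 mm) were held isometrically at 10-g resting tension, superfused and precontracted with phenylephrine. Test peptide was added to the superfusate above the tissue in successively higher doses after each recovery. Doses were based on peptide content. EC50 came from the dose-response curve, mean of three determinations ± SEM.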

Starred links: 1 amine or outer side, 2 acyl side, 3 side chain; linkers in the order of their positions; H or OH if unused. Positions of bridges follow the written chain, without caps; N, C: chain ends. Non-standard residues stand in square brackets, D forms with d. Residues, ends and D or L forms follow the SMILES beside them. Pen = CC(C)(S)[C@H](N)C(=O)O; hCys = N[C@@H](CCS)C(=O)O; X2 = O=C(CCC[*:2])[*:1]; X1 = O=C(CC[*:2])[*:1]

As to `CC[C@H](C)[C@@H]1NC(=O)[C@H](CCCN=C(N)N)NC(=O)[C@H](CC(=O)O)NC(=O)[C@H]([C@@H](C)CC)NC(=O)[C@H](CCCN=C(N)N)NC(=O)CNC(=O)CNC(=O)[C@H](Cc2ccccc2)NC(=O)CCCSC(C)(C)[C@@H](C(=O)N[C@@H](CC(N)=O)C(=O)N[C@@H](CO)C(=O)N[C@@H](Cc2ccccc2)C(=O)N[C@@H](CCCN=C(N)N)C(=O)N[C@@H](Cc2ccc(O)cc2)C(=O)O)NC(=O)CNC(=O)[C@H](CC(C)C)NC(=O)CNC(=O)[C@H](CO)NC(=O)[C@H](CCC(N)=O)NC(=O)[C@H](C)NC(=O)CNC1=O` (FGGRIDRIGAQSGLG[Pen]NSFRY-OH; linker N-16 via X2), the Electrolyte excretion in the experiment listed under Rattus norvegicus [1] is recorded as 39.6 umol/sample; in the experiment filed under Rattus norvegicus [2] it was 24.8 uM sample-1; in the experiment filed under Rattus norvegicus [3] it was 17.9 uM sample-1. In addition, the values for the ED50 in the experiment listed under Rattus norvegicus [4] and in the experiment listed under Rattus norvegicus [5] were 0.11 nM/min/kg and 0.14 nM/min/kg, respectively. Also, in the experiment with Rattus norvegicus [6], the Ratio is on record as 3.

With `CC[C@H](C)[C@@H]1NC(=O)[C@H](CCCN=C(N)N)NC(=O)[C@H](CC(=O)O)NC(=O)[C@H]([C@@H](C)CC)NC(=O)[C@H](CCCN=C(N)N)NC(=O)CNC(=O)CNC(=O)[C@H](Cc2ccccc2)NC(=O)CCCSC[C@@H](C(=O)N[C@@H](CC(N)=O)C(=O)N[C@@H](CO)C(=O)N[C@@H](Cc2ccccc2)C(=O)N[C@@H](CCCN=C(N)N)C(=O)N[C@@H](Cc2ccc(O)cc2)C(=O)O)NC(=O)CNC(=O)[C@H](CC(C)C)NC(=O)CNC(=O)[C@H](CO)NC(=O)[C@H](CCC(N)=O)NC(=O)[C@H](C)NC(=O)CNC1=O` (FGGRIDRIGAQSGLGCNSFRY-OH; linker N-16 via X2), the Electrolyte excretion in the experiment listed under Rattus norvegicus [1] is listed as 41.1 umol/sample; in the experiment listed under Rattus norvegicus [2], 10.2 uM sample-1; in the experiment filed under Rattus norvegicus [3], 34 uM sample-1. The values for the ED50 in the experiment listed under Rattus norvegicus [4] and in the experiment listed under Rattus norvegicus [5] were 1.1 nM/min/kg and 0.72 nM/min/kg, respectively. In the experiment with Rattus norvegicus [6], the Ratio is on record as 2.8.

On to `CC[C@H](C)[C@@H]1NC(=O)[C@H](CCCN=C(N)N)NC(=O)[C@H](CC(=O)O)NC(=O)[C@H]([C@@H](C)CC)NC(=O)[C@H](CCCN=C(N)N)NC(=O)CNC(=O)CNC(=O)[C@H](Cc2ccccc2)NC(=O)[C@@H](NC(=O)[C@H](CO)NC(=O)[C@@H](N)CO)CSSC[C@@H](C(=O)N[C@@H](CC(N)=O)C(=O)N[C@@H](CO)C(=O)N[C@@H](Cc2ccccc2)C(=O)N[C@@H](CCCN=C(N)N)C(=O)N[C@@H](Cc2ccc(O)cc2)C(=O)O)NC(=O)CNC(=O)[C@H](CC(C)C)NC(=O)CNC(=O)[C@H](CO)NC(=O)[C@H](CCC(N)=O)NC(=O)[C@H](C)NC(=O)CNC1=O` (H-SSCFGGRIDRIGAQSGLGCNSFRY-OH; disulfide 3-19), for which the Electrolyte excretion was 23 uM sample-1 in the experiment filed under Rattus norvegicus [2] and 79.6 uM sample-1 in the experiment listed under Rattus norvegicus [3]. In addition, the ED50 in the experiment listed under Rattus norvegicus [4] stood at 0.13 nM/min/kg; in the experiment filed under Rattus norvegicus [5], 0.16 nM/min/kg. Besides, in the experiment with Rattus norvegicus [6], the Ratio amounted to 2.7.

For the molecule `CC[C@H](C)[C@@H]1NC(=O)[C@H](CCCN=C(N)N)NC(=O)[C@H](CC(=O)O)NC(=O)[C@H]([C@@H](C)CC)NC(=O)[C@H](CCCN=C(N)N)NC(=O)CNC(=O)CNC(=O)[C@H](Cc2ccccc2)NC(=O)[C@@H](NC(=O)[C@H](CO)NC(=O)[C@H](CO)NC(=O)[C@H](CCCN=C(N)N)NC(=O)[C@H](CC(C)C)NC(=O)[C@@H](N)CO)CSSC[C@@H](C(=O)N[C@@H](CC(N)=O)C(=O)N[C@@H](CO)C(=O)N[C@@H](Cc2ccccc2)C(=O)N[C@@H](CCCN=C(N)N)C(=O)N[C@@H](Cc2ccc(O)cc2)C(=O)O)NC(=O)CNC(=O)[C@H](CC(C)C)NC(=O)CNC(=O)[C@H](CO)NC(=O)[C@H](CCC(N)=O)NC(=O)[C@H](C)NC(=O)CNC1=O`, the Electrolyte excretion in the experiment filed under Rattus norvegicus [1] is recorded as 72.4 umol/sample; in the experiment filed under Rattus norvegicus [2], 16.2 uM sample-1; in the experiment listed under Rattus norvegicus [3] it was 57.4 uM sample-1. Besides, the ED50 came out at 0.14 nM/min/kg in the experiment filed under Rattus norvegicus [4] and 0.1 nM/min/kg in the experiment listed under Rattus norvegicus [5]. The Ratio in the experiment on Rattus norvegicus [6] is given as 3.1.

Consider `CC[C@H](C)[C@@H]1NC(=O)[C@H](CCCN=C(N)N)NC(=O)[C@H](CC(=O)O)NC(=O)[C@H]([C@@H](C)CC)NC(=O)[C@H](CCCN=C(N)N)NC(=O)CNC(=O)CNC(=O)[C@H](Cc2ccccc2)NC(=O)CCSCC[C@@H](C(=O)N[C@@H](CC(N)=O)C(=O)N[C@@H](CO)C(=O)N[C@@H](Cc2ccccc2)C(=O)N[C@@H](CCCN=C(N)N)C(=O)N[C@@H](Cc2ccc(O)cc2)C(=O)O)NC(=O)CNC(=O)[C@H](CC(C)C)NC(=O)CNC(=O)[C@H](CO)NC(=O)[C@H](CCC(N)=O)NC(=O)[C@H](C)NC(=O)CNC1=O` (FGGRIDRIGAQSGLG[hCys]NSFRY-OH; linker N-16 via X1), for which the Electrolyte excretion in the experiment filed under Rattus norvegicus [1] amounted to 15.9 umol/sample; in the experiment filed under Rattus norvegicus [2], 3.5 uM sample-1; in the experiment listed under Rattus norvegicus [3], 7.2 uM sample-1. The ED50 in the experiment listed under Rattus norvegicus [4] came to 1.2 nM/min/kg; in the experiment filed under Rattus norvegicus [5], 0.83 nM/min/kg. The Ratio with Rattus norvegicus [6] worked out at 1.7.

The term IC50 denotes the concentration at which inhibition is half-maximal. The low end stands for inhibition by little substance, the high end for a need for much substance. Regarding `CC[C@H](C)[C@@H]1NC(=O)[C@H](CCCN=C(N)N)NC(=O)[C@H](CC(=O)O)NC(=O)[C@H]([C@@H](C)CC)NC(=O)[C@H](CCCN=C(N)N)NC(=O)CNC(=O)CNC(=O)[C@H](Cc2ccccc2)NC(=O)[C@@H](N)CSSC[C@@H](C(=O)N[C@@H](CC(N)=O)C(=O)N[C@@H](CO)C(=O)N[C@@H](Cc2ccccc2)C(=O)N[C@@H](CCCN=C(N)N)C(=O)N[C@@H](Cc2ccc(O)cc2)C(=O)O)NC(=O)CNC(=O)[C@H](CC(C)C)NC(=O)CNC(=O)[C@H](CO)NC(=O)[C@H](CCC(N)=O)NC(=O)[C@H](C)NC(=O)CNC1=O` (H-CFGGRIDRIGAQSGLGCNSFRY-OH; disulfide 1-17), the IC50 was 3.6 nM in experiment [7] and 0.5 nM in experiment [8]. In the experiment filed under Oryctolagus cuniculus, this molecule displayed an EC50 of 3.1e-10 M 50ul-1. The values for the Electrolyte excretion in the experiment listed under Rattus norvegicus [1], in the experiment listed under Rattus norvegicus [2] and in the experiment listed under Rattus norvegicus [3] were 28.5 umol/sample, 12.9 uM sample-1 and 15.9 uM sample-1, respectively. For the same molecule, in the experiment filed under Rattus norvegicus [5], the ED50 was 0.1 nM/min/kg.

Source of the values: ChEMBL document CHEMBL1124824, “Synthesis and biological activity of atrial natriuretic factor analogues: effect of modifications to the disulfide bridge” (J Med Chem, 1990).
